Data reported in ChEMBL document CHEMBL1250515, “4-(3-Halo/amino-4,5-dimethoxyphenyl)-5-aryloxazoles and -N-methylimidazoles that are cytotoxic against combretastatin A resistant tumor cells and vascular disrupting in a cisplatin resistant germ cell tumor model” (J Med Chem, 2010).

Columns and labels:
518A2 [1] = assay: Induction of apoptosis in human 518A2 cells assessed as intact mitochondria at 5 uM after 72 hrs relative to control; format: functional
HL-60 [2] = assay: Cytotoxicity against human HL60 cells after 72 hrs by MTT assay; format: functional, cell-based; details: HL-60, 72 h
Outline: (§1)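 MTT read-out. HL-60 seeded at 5 × 10⁵/mL and adherent lines at 5 × 10⁴/mL, precultured 24 h, then exposed to compounds for 72 h at 37 °C, 5% CO₂. MTT final 0.05% (HL-60, 518A2) or 0.1% (others), 2 h. Formazan dissolved in SDS/DMSO/acetic acid; A570 minus A630. Quadruplicates; viability relative to controls; IC50 from four-parameter Hill fit.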

HT-29 = assay: Cytotoxicity against human HT-29 cells after 72 hrs by MTT assay; format: functional, cell-based; details: HT-29, 72 h; outline: as §1
[3] = Cytotoxicity against human 518A2 cells after 72 hrs by MTT assay; format: functional, cell-based; details: 518A2, 72 h; outline: as §1
HL-60 [4] = assay: Induction of apoptosis in human HL60 cells assessed as ROS production at 50 uM after 24 hrs by NBT reduction assay relative to control; format: functional
518A2 [5] = assay: Induction of apoptosis in human 518A2 cells assessed as ROS production at 50 uM after 24 hrs by NBT reduction assay relative to control; format: functional
HL-60 [6] = assay: Induction of apoptosis in human HL60 cells assessed as intact mitochondria at 5 uM after 72 hrs relative to control; format: functional
[7] = Cytotoxicity against human vinblastine-resistant KBV1 cells after 72 hrs by MTT assay; format: functional, cell-based; details: KB-V1, 72 h; outline: as §1
[8] = Cytotoxicity against human multidrug-resistant MCF7/Topo cells after 72 hrs by MTT assay; format: functional, cell-based; outline: as §1

COc1cc(-c2ncoc2-c2ccc(N(C)C)cc2)cc(N)c1OC.Cl
Activity (518A2 [1]): 82%
IC50 (HL-60 [2]): 0.9 nM
IC50 (HT-29): > 15000 nM
IC50 [3]: 110 nM
Activity (HL-60 [4]): 1.4%
Activity (518A2 [5]): 3.3%
Activity (HL-60 [6]): 62%

COc1cc(-c2ncn(C)c2-c2ccc(N(C)C)cc2)cc(Cl)c1OC.Cl
Activity (518A2 [1]): 80%
IC50 (HL-60 [2]): 0.02 nM
IC50 (HT-29): 0.2 nM
IC50 [3]: 2300 nM
Activity (HL-60 [4]): 2.4%
Activity (518A2 [5]): 6%
Activity (HL-60 [6]): 61%

COc1ccc(-c2c(-c3cc(N)c(OC)c(OC)c3)ncn2C)cc1F.Cl
Activity (518A2 [1]): 98%
IC50 (HL-60 [2]): > 10000 nM
IC50 (HT-29): > 50000 nM
IC50 [3]: > 10000 nM
Activity (HL-60 [4]): 1.2%
Activity (518A2 [5]): 1.4%
Activity (HL-60 [6]): 90%

COc1ccc(-c2c(-c3cc(N)c(OC)c(OC)c3)ncn2C)cc1O.Cl
Activity (518A2 [1]): 94%
IC50 (HL-60 [2]): 4600 nM
IC50 (HT-29): > 100000 nM
IC50 [3]: 2800 nM
Activity (HL-60 [4]): 1.1%
Activity (518A2 [5]): 1.8%
Activity (HL-60 [6]): 76%

COc1ccc(/C=C\c2cc(OC)c(OC)c(OC)c2)cc1O [COMBRETASTATIN A4]
IC50 [7]: 0.4 nM
IC50 (HL-60 [2]): 0.1 nM
IC50 (HT-29): 3600 nM
IC50 [3]: 18 nM
IC50 [8]: 500 nM

COc1ccc(-c2c(-c3cc(Br)c(OC)c(OC)c3)ncn2C)cc1F.Cl
Activity (518A2 [1]): 89%
IC50 (HL-60 [2]): 9700 nM
IC50 (HT-29): 510 nM
IC50 [3]: 66 nM
Activity (HL-60 [4]): 1.4%
Activity (518A2 [5]): 3.9%
Activity (HL-60 [6]): 60%
